According to ChEMBL document CHEMBL3758168, “Hybrid triazoles: Design and synthesis as potential dual inhibitor of growth and efflux inhibition in tuberculosis” (Eur J Med Chem, 2016):
In brackets after ≈: the same amount, converted by molar mass.

Legend:
[1] = test system: Mycolicibacterium smegmatis; experiment: Anti-tubercular activity against Mycobacterium smegmatis MC2 155 ATCC 700084 after 3 days by microdilution method; type: functional; details: MC2 155 ATCC 700084, 72 h
Method in brief: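 M. smegmatis mc2155 grown in MB7H9 + 10% OADC at 37 °C with shaking to OD600 0.8. Inoculum set to 0.5 McFarland, diluted 1:100, and mixed 1:1 with two-fold serial dilutions in MB7H9. Plates incubated 3 days at 37 °C with growth and sterility controls. MIC taken as the lowest concentration with no visible growth.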

[2] = Cytotoxicity against human MDM assessed as cell viability after 3 days by Alamar blue dye-based fluorocytometric analysis relative to control; details: 72 h
[3] = test system: Mycobacterium tuberculosis; experiment: Antibacterial activity against Mycobacterium tuberculosis H37Rv ATCC 27294T assessed as isoniazid MIC at 0.25 ug/ml after 7 days by microdilution checkerboard assay; type: functional; details: 168 h
Method in brief: (§1)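 Two-dimensional checkerboard in H37Rv at 10^5 CFU/ml in MB7H9/OADC. Partner drug (amikacin, EtBr, isoniazid, ofloxacin or rifampin) two-fold serially diluted across columns 3-11. Test compound two-fold serially diluted down rows 2-6. Plates incubated 7 days at 37 °C, then MTT added overnight. […] Run in triplicate.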

[4] = test system: Mycobacterium tuberculosis; experiment: Antibacterial activity against Mycobacterium tuberculosis H37Rv ATCC 27294T assessed as ethidium bromide MIC at 0.25 ug/ml after 7 days by microdilution checkerboard assay; type: functional; details: 168 h; method in brief: as §1
[5] = test system: Mycobacterium tuberculosis; experiment: Antibacterial activity against Mycobacterium tuberculosis H37Rv ATCC 27294T assessed as ethidium bromide MIC at 0.5 ug/ml after 7 days by microdilution checkerboard assay; type: functional; details: 168 h; method in brief: as §1
[6] = test system: Mycobacterium tuberculosis; experiment: Antibacterial activity against Mycobacterium tuberculosis H37Rv ATCC 27294T assessed as ethidium bromide MIC at 1 ug/ml after 7 days by microdilution checkerboard assay; type: functional; details: 168 h; method in brief: as §1
[7] = test system: Mycobacterium tuberculosis; experiment: Antibacterial activity against Mycobacterium tuberculosis H37Rv ATCC 27294T assessed as ethidium bromide MIC at 2 ug/ml after 7 days by microdilution checkerboard assay; type: functional; details: 168 h; method in brief: as §1
[8] = test system: Mycobacterium tuberculosis; experiment: Antibacterial activity against Mycobacterium tuberculosis H37Rv ATCC 27294T assessed as ethidium bromide MIC at 4 ug/ml after 7 days by microdilution checkerboard assay; type: functional; details: 168 h; method in brief: as §1
[9] = test system: Mycobacterium tuberculosis; experiment: Antibacterial activity against Mycobacterium tuberculosis H37Rv ATCC 27294T assessed as ethidium bromide MIC at 8 ug/ml after 7 days by microdilution checkerboard assay; type: functional; details: 168 h; method in brief: as §1
[10] = test system: Mycobacterium tuberculosis; experiment: Antibacterial activity against Mycobacterium tuberculosis H37Rv ATCC 27294T assessed as ethidium bromide MIC at 16 ug/ml after 7 days by microdilution checkerboard assay; type: functional; details: 168 h; method in brief: as §1
[11] = test system: Mycobacterium tuberculosis; experiment: Antibacterial activity against Mycobacterium tuberculosis H37Rv ATCC 27294T assessed as ofloxacin MIC at 0.25 ug/ml after 7 days by microdilution checkerboard assay; type: functional; details: 168 h; method in brief: as §1
[12] = test system: Mycobacterium tuberculosis; experiment: Antibacterial activity against Mycobacterium tuberculosis H37Rv ATCC 27294T assessed as ofloxacin MIC at 0.5 ug/ml after 7 days by microdilution checkerboard assay; type: functional; details: 168 h; method in brief: as §1
[13] = test system: Mycobacterium tuberculosis; experiment: Antibacterial activity against Mycobacterium tuberculosis H37Rv ATCC 27294T assessed as ofloxacin MIC at 1 ug/ml after 7 days by microdilution checkerboard assay; type: functional; details: 168 h; method in brief: as §1
[14] = test system: Mycobacterium tuberculosis; experiment: Antibacterial activity against Mycobacterium tuberculosis H37Rv ATCC 27294T assessed as ofloxacin MIC at 2 ug/ml after 7 days by microdilution checkerboard assay; type: functional; details: 168 h; method in brief: as §1
[15] = test system: Mycobacterium tuberculosis; experiment: Antibacterial activity against Mycobacterium tuberculosis H37Rv ATCC 27294T assessed as ofloxacin MIC at 4 ug/ml after 7 days by microdilution checkerboard assay; type: functional; details: 168 h; method in brief: as §1
[16] = test system: Mycobacterium tuberculosis; experiment: Antibacterial activity against Mycobacterium tuberculosis H37Rv ATCC 27294T assessed as ofloxacin MIC at 8 ug/ml after 7 days by microdilution checkerboard assay; type: functional; details: 168 h; method in brief: as §1
[17] = test system: Mycobacterium tuberculosis; experiment: Antibacterial activity against Mycobacterium tuberculosis H37Rv ATCC 27294T assessed as ofloxacin MIC at 16 ug/ml after 7 days by microdilution checkerboard assay; type: functional; details: 168 h; method in brief: as §1
[18] = test system: Mycobacterium tuberculosis; experiment: Antibacterial activity against Mycobacterium tuberculosis H37Rv ATCC 27294T assessed as amikacin MIC at 0.25 ug/ml after 7 days by microdilution checkerboard assay; type: functional; details: 168 h; method in brief: as §1
[19] = test system: Mycobacterium tuberculosis; experiment: Antibacterial activity against Mycobacterium tuberculosis H37Rv ATCC 27294T assessed as amikacin MIC at 0.5 ug/ml after 7 days by microdilution checkerboard assay; type: functional; details: 168 h; method in brief: as §1
[20] = test system: Mycobacterium tuberculosis; experiment: Antibacterial activity against Mycobacterium tuberculosis H37Rv ATCC 27294T assessed as amikacin MIC at 1 ug/ml after 7 days by microdilution checkerboard assay; type: functional; details: 168 h; method in brief: as §1
[21] = test system: Mycobacterium tuberculosis; experiment: Antibacterial activity against Mycobacterium tuberculosis H37Rv ATCC 27294T assessed as amikacin MIC at 2 ug/ml after 7 days by microdilution checkerboard assay; type: functional; details: 168 h; method in brief: as §1
[22] = test system: Mycobacterium tuberculosis; experiment: Antibacterial activity against Mycobacterium tuberculosis H37Rv ATCC 27294T assessed as amikacin MIC at 4 ug/ml after 7 days by microdilution checkerboard assay; type: functional; details: 168 h; method in brief: as §1
[23] = test system: Mycobacterium tuberculosis; experiment: Anti-tubercular activity against Mycobacterium tuberculosis H37Rv ATCC 27294T after 7 days by mircodilution method; type: functional; details: 168 h
Method in brief: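 H37Rv grown static in MB7H9 + 10% OADC at 37 °C to OD600 0.8, then diluted to about 10^5 cells/ml. Mixed 1:1 with two-fold serial dilutions in MB7H9/OADC and incubated 7 days at 37 °C. MTT added to final 2.5% and plates incubated overnight. MIC is the lowest concentration with no colour change. Run in triplicate.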

[24] = test system: Mycobacterium tuberculosis; experiment: Antibacterial activity against Mycobacterium tuberculosis H37Rv ATCC 27294T assessed as isoniazid MIC at 16 ug/ml after 7 days by microdilution checkerboard assay; type: functional; details: 168 h; method in brief: as §1
[25] = test system: Mycobacterium tuberculosis; experiment: Antibacterial activity against Mycobacterium tuberculosis H37Rv ATCC 27294T assessed as isoniazid MIC at 8 ug/ml after 7 days by microdilution checkerboard assay; type: functional; details: 168 h; method in brief: as §1
[26] = test system: Mycobacterium tuberculosis; experiment: Antibacterial activity against Mycobacterium tuberculosis H37Rv ATCC 27294T assessed as isoniazid MIC at 4 ug/ml after 7 days by microdilution checkerboard; type: functional; details: 168 h; method in brief: as §1
[27] = test system: Mycobacterium tuberculosis; experiment: Antibacterial activity against Mycobacterium tuberculosis H37Rv ATCC 27294T assessed as isoniazid MIC at 2 ug/ml after 7 days by microdilution checkerboard assay; type: functional; details: 168 h; method in brief: as §1
[28] = test system: Mycobacterium tuberculosis; experiment: Antibacterial activity against Mycobacterium tuberculosis H37Rv ATCC 27294T assessed as isoniazid MIC at 1 ug/ml after 7 days by microdilution checkerboard assay; type: functional; details: 168 h; method in brief: as §1
[29] = test system: Mycobacterium tuberculosis; experiment: Antibacterial activity against Mycobacterium tuberculosis H37Rv ATCC 27294T assessed as isoniazid MIC at 0.5 ug/ml after 7 days by microdilution checkerboard assay; type: functional; details: 168 h; method in brief: as §1
[30] = test system: Mycobacterium tuberculosis; experiment: Antibacterial activity against Mycobacterium tuberculosis H37Rv ATCC 27294T assessed as amikacin MIC at 8 ug/ml after 7 days by microdilution checkerboard assay; type: functional; details: 168 h; method in brief: as §1
[31] = test system: Mycobacterium tuberculosis; experiment: Antibacterial activity against Mycobacterium tuberculosis H37Rv ATCC 27294T assessed as amikacin MIC at 16 ug/ml after 7 days by microdilution checkerboard assay; type: functional; details: 168 h; method in brief: as §1
[32] = test system: Mycobacterium tuberculosis; experiment: Antibacterial activity against Mycobacterium tuberculosis H37Rv ATCC 27294T assessed as rifampin MIC at 0.25 ug/ml after 7 days by microdilution checkerboard assay; type: functional; details: 168 h; method in brief: as §1
[33] = test system: Mycobacterium tuberculosis; experiment: Antibacterial activity against Mycobacterium tuberculosis H37Rv ATCC 27294T assessed as rifampin MIC at 0.5 ug/ml after 7 days by microdilution checkerboard assay; type: functional; details: 168 h
Method in brief: (§2)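 M. tuberculosis H37Rv grown in MB7H9 + 10% OADC at 37 °C to OD600 0.8; plates inoculated at 10^5 CFU/ml. Rifampicin two-fold serially diluted across columns, test compound two-fold diluted down rows (two-dimensional checkerboard). Sealed, 37 °C for seven days, then MTT added and incubated overnight. MIC read as no colour change. Triplicate.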

[34] = test system: Mycobacterium tuberculosis; experiment: Antibacterial activity against Mycobacterium tuberculosis H37Rv ATCC 27294T assessed as rifampin MIC at 1 ug/ml after 7 days by microdilution checkerboard assay; type: functional; details: 168 h; method in brief: as §2
[35] = test system: Mycobacterium tuberculosis; experiment: Antibacterial activity against Mycobacterium tuberculosis H37Rv ATCC 27294T assessed as rifampin MIC at 2 ug/ml after 7 days by microdilution checkerboard assay; type: functional; details: 168 h; method in brief: as §2
[36] = test system: Mycobacterium tuberculosis; experiment: Antibacterial activity against Mycobacterium tuberculosis H37Rv ATCC 27294T assessed as rifampin MIC at 4 ug/ml after 7 days by microdilution checkerboard assay; type: functional; details: 168 h; method in brief: as §2
[37] = test system: Mycobacterium tuberculosis; experiment: Antibacterial activity against Mycobacterium tuberculosis H37Rv ATCC 27294T assessed as rifampin MIC at 8 ug/ml after 7 days by microdilution checkerboard assay; type: functional; details: 168 h; method in brief: as §2
[38] = test system: Mycobacterium tuberculosis; experiment: Antibacterial activity against Mycobacterium tuberculosis H37Rv ATCC 27294T assessed as rifampin MIC at 16 ug/ml after 7 days by microdilution checkerboard assay; type: functional; details: 168 h; method in brief: as §2

Compound: CCSc1nnc(COc2ccccc2C2=NOC(c3ccc(Cl)cc3Cl)C2)n1NC(C)=O (stereo not drawn)
- MIC [1]: 2 µg/mL (≈ 3.95 µM)
- IC50 [2]: 9.7 µg/mL (≈ 19.2 µM)
- MIC [3]: 0.1 µg/mL
- MIC [4]: 12.5 µg/mL
- MIC [5]: 12.5 µg/mL
- MIC [6]: 12.5 µg/mL
- MIC [7]: 12.5 µg/mL
- MIC [8]: 6.25 µg/mL
- MIC [9]: 1.56 µg/mL
- MIC [10]: 0.39 µg/mL
- MIC [11]: 2 µg/mL
- MIC [12]: 1 µg/mL
- MIC [13]: 1 µg/mL
- MIC [14]: 1 µg/mL
- MIC [15]: 1 µg/mL
- MIC [16]: 1 µg/mL
- MIC [17]: 0.0312 µg/mL
- MIC [18]: 1 µg/mL
- MIC [19]: 1 µg/mL
- MIC [20]: 1 µg/mL
- MIC [21]: 1 µg/mL
- MIC [22]: 1 µg/mL
- MIC [23]: 8 µg/mL (≈ 15.8 µM)
- MIC [24]: 0.00156 µg/mL
- MIC [25]: 0.025 µg/mL
- MIC [26]: 0.1 µg/mL
- MIC [27]: 0.1 µg/mL
- MIC [28]: 0.1 µg/mL
- MIC [29]: 0.1 µg/mL
- MIC [30]: 0.25 µg/mL
- MIC [31]: 0.0312 µg/mL
- MIC [32]: 1 µg/mL
- MIC [33]: 0.5 µg/mL
- MIC [34]: 0.5 µg/mL
- MIC [35]: 0.25 µg/mL
- MIC [36]: 0.125 µg/mL
- MIC [37]: 0.0312 µg/mL
- MIC [38]: 0.0156 µg/mL
